Data on 24 compounds can be found in PubChem BioAssay.

Experiment [1] is described as follows: S. cerevisiae growth inhibition in permissive medium (OD615), pilot counter-assay for S. cerevisiae lifespan shortening project, permissive growth control (AID 705;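 active means growth inhibition above 25% in both replicates, a cutoff set 3 SD above the mean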). Particulars: OD615, 24 h, at 10 µM, stronger effect = higher value. The gist of the method:
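System: engineered DeaD yeast; Medium: permissive raffinose/galactose medium; Compound dosing: 10 µM single dose, 0.25% DMSO; Incubation: 4 h cell pre-growth, 24 h exposure at 30 °C; Technique: OD at 615 nm; Evaluation: growth inhibition from lowered OD615 after 24 h.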

Experiment [2] is described as follows: S. cerevisiae growth inhibition in restrictive medium, OD615, pilot screen, restrictive growth control, yeast lifespan reduction project (AID 706;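 active means growth inhibition above a set limit, 3 SD over mean compound inhibition, in both replicates, cut at about 43% in these data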;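 further: modified DeaD lifespan yeast strain shifted to restrictive glucose medium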). Particulars: OD615, 48 h, at 10 µM, stronger effect = higher value. The method in brief: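 Material: modified S. cerevisiae; buffer or medium: CSMM-D glucose medium; doses: one concentration, 10 µM final, 0.25% DMSO; incubation: 48 h compound exposure at 30 °C; detection: optical density at 615 nm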

The nature of experiment [3]: doxorubicin toxicity protection in MRP-1 cells – H69AR cells, CellTiter-Glo, duplicate, MRP-1 activator project, pilot screen (AID 807;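 active means viability increase at or above a cutoff of the median across tested compounds plus 3 SD, cut at about 8.5% in these data, passing the limit was not always enough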;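 further: compound pretreatment 18-22 h then 72 h combined with doxorubicin; 0% = doxorubicin alone and 100% = vehicle without doxorubicin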). Conditions: H69AR viability with doxorubicin, CellTiter-Glo luminescence; at 10 µM; stronger effect = higher value.
Experiment [4] in a line: viability of HCT116 without oncogenic beta-catenin – human colon tumor cells, pilot screen (AID 823;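 active means cell viability at or below a set limit in both duplicate runs, the limit being the all-compound median minus 4 SD, cut at about 23% in these data, passing the limit was not always enough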;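 further: 0% = wells killed by 20 µM Hyamine and 100% = untreated DMSO cell wells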). Conditions: HCT116 beta-catenin knockout viability, CellTiter-Glo, 60 h; at 10 µM; stronger effect = lower value. (In general: In ATP-based viability assays light output follows the ATP content of the culture.)
Experiment [5] can be described thus: viability of PTEN-null HCT116 cells – cell-based, HCT116 clonal line, CellTiter-Glo, pilot screen (AID 824;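 active means viability at or below 27.92% in each of two runs, the all-compound median minus 4 SD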;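 further: 0% = 20 µM Hyamine control and 100% = vehicle cell control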). Particulars: HCT116 PTEN-deleted viability, 60 h, at 10 µM, stronger effect = lower value.
A short description of experiment [6]: RAM pathway blockade in budding yeast – dse1pr::URA3 reporter, 5-FOA selection, pilot screen (AID 869).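 Further: 0% = DMSO wells with no growth and 100% = 10 µM 1-NA-PP1 with full growth; RAM network block rescues cells from 5-FOA so hits raise OD615 growth.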 Particulars: S. cerevisiae dse1pr::URA3 5-FOA growth, OD615, 2 d; at 10 µM; stronger effect = higher value; strain carries analog-sensitive mutant Cbk1 kinase.
Experiment [7] is described as follows: RAM signaling pathway blockade in yeast – S. cerevisiae, Pdr1DBD-CYC8 efflux-inhibited sensitized strain, primary screen (AID 1298;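 active means RAM network inhibition above 8.4% in each of two replicates, 3 SD over the compound average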;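 further: 0% = DMSO untreated cells without growth and 100% = 10 µM 1-NA-PP1 full growth; higher means more yeast growth rescued from 5-FOA killing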). Particulars: S. cerevisiae cbk1-as DSE1-URA3 strain, 5-FOA growth OD615, 2 d; at 50 µM; stronger effect = higher value.

Structures are written as SMILES. Values without a mark were called inactive. Inconclusive results are not listed. Calls of active or inactive are those of the source.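 How the source made its calls, unless noted: active means inhibition over a set limit, the all-compound mean plus 3 SD, in both replicate runs; inconclusive means over that limit in just one replicate run; inactive means at or under that limit in both runs.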

`O=c1c2ccccc2nnn1CSc1nnc(-c2ccco2)o1`: the growth inhibition in experiment [1] is -8.6%; in experiment [2], 2.08%. Also, the viability increase in experiment [3] was -4.5%. Moreover, the viability (in general, a read-out of living cells in per cent, often relative to untreated cells) in experiment [4] was 83.3%; in experiment [5], 86.5%. Also, the inhibition (as a rule, the change of the read-out against control, counted positive when it falls) in experiment [6] is 0.57%. Moreover, in experiment [7], the RAM network inhibition was 0.46%.

As for `COc1ccccc1CNC(=O)CCn1c(=O)oc2ccccc21`, the growth inhibition in experiment [1] was 5.65%; in experiment [2], 6.41%. In addition, the viability increase in experiment [3] is -3.05%. The viability is 104% in experiment [4] and 96.2% in experiment [5]. Further, in experiment [6], the inhibition was 2.48%. The RAM network inhibition in experiment [7] was 5.75%.

With `O=C(Nc1nccs1)C1CCN(S(=O)(=O)c2cccnc2)CC1`, the growth inhibition was -4.93% in experiment [1] and 3.12% in experiment [2]. In addition, in experiment [3], the viability increase was -0.26%. Moreover, the figures for the viability in experiment [4] and in experiment [5] were 102% and 101%, respectively. Besides, the inhibition in experiment [6] was 0.905%. The RAM network inhibition in experiment [7] was -0.78%.

For `O=C(Nc1ccc(-c2nc3cccnc3s2)cc1)c1ccc(Br)o1`, the results for the growth inhibition in experiment [1] and in experiment [2] were 11.6% and 19.6%, respectively. Also, in experiment [3], the viability increase is 3.03%. Moreover, the figures for the viability in experiment [4] and in experiment [5] were 105% and 101%, respectively. For the same compound, the inhibition in experiment [6] is 1.11%. In addition, in experiment [7], the RAM network inhibition is 0.96%.

In the case of `O=C(C1CCCN1S(=O)(=O)c1cccc2cccnc12)N1CCc2ccccc2C1` (stereo not drawn), the growth inhibition was -8.21% in experiment [1] and -13.1% in experiment [2]. In addition, the viability increase in experiment [3] is -1.96%. Further, the viability in experiment [4] was 92.3%; in experiment [5] it was 86.7%. For the same compound, the inhibition in experiment [6] is 0.745%. In addition, the RAM network inhibition in experiment [7] is 0.84%.

Regarding `Cc1cc(-n2nc(C)cc2C)nc(NS(=O)(=O)c2ccccc2)n1`, the growth inhibition in experiment [1] is -11.4%; in experiment [2] it was -20.8%. For the same compound, the viability increase in experiment [3] was -2.09%. Further, the viability was 94.8% in experiment [4] and 94.3% in experiment [5]. Besides, the inhibition in experiment [6] was 2.98%. Also, the RAM network inhibition in experiment [7] is 4.2%.

Turning to `Cc1nn(Cc2ccccc2)c(N)c1-c1ccccc1`, the growth inhibition in experiment [1] is -8.39%; in experiment [2], -9.23%. Also, in experiment [3], the viability increase is -0.57%. Moreover, the viability in experiment [4] is 95.2%; in experiment [5], 87.1%. In addition, the inhibition in experiment [6] is 2.53%. In experiment [7], the RAM network inhibition was 2.53%.

In the case of `CCOc1ccc(N2CCCCn3c2nc2c3c(=O)[nH]c(=O)n2C)cc1`, the growth inhibition was -21.9% in experiment [1] and -16.5% in experiment [2]. The viability increase in experiment [3] was -1.1%. Further, the figures for the viability in experiment [4] and in experiment [5] were 97.8% and 98%, respectively. For the same compound, the inhibition in experiment [6] was 1.5%. Further, in experiment [7], the RAM network inhibition is 2.47%.

In the case of `C=C(C)Cc1c(C)nc(-c2ccccc2)[nH]c1=O`, the values for the growth inhibition in experiment [1] and in experiment [2] were -14% and -14.1%, respectively. Moreover, in experiment [3], the viability increase is 0.87%. Further, the viability is 99.7% in experiment [4] and 98.5% in experiment [5]. For the same compound, the inhibition in experiment [6] was 1.76%. Further, the RAM network inhibition in experiment [7] was 1.46%.

Take `Cc1cccc(N=C(N2CCOCC2)P(=O)(N2CCOCC2)N2CCOCC2)c1`: the growth inhibition in experiment [1] is -24.7%; in experiment [2], -23.4%. Besides, the viability increase in experiment [3] was -0.69%. Moreover, the values for the viability in experiment [4] and in experiment [5] were 98.1% and 92.6%, respectively. For the same compound, the inhibition in experiment [6] is 3.29%. Further, the RAM network inhibition in experiment [7] was 5.26%.

On to `c1nc(N2CCNCC2)c2sc3nc(N4CCOCC4)c4c(c3c2n1)CCC4`, for which the growth inhibition in experiment [1] is -0.055%; in experiment [2], 6.55%. In addition, the viability increase in experiment [3] was -6.75%. The viability in experiment [4] is 2.54% (active); in experiment [5] it was 1.69% (active). The inhibition in experiment [6] was 2.3%. Also, the RAM network inhibition in experiment [7] is 7.31%.

For `CCOC(=O)CNC(=O)CSc1nc2sc(C)c(C)c2c(=O)n1C`, the growth inhibition in experiment [1] is -0.13%; in experiment [2], 34.3%. For the same compound, the viability increase in experiment [3] was -3.44%. The viability in experiment [4] is 98.4%; in experiment [5], 97.6%. Further, in experiment [6], the inhibition is 3.61%. The RAM network inhibition in experiment [7] was 5.94%.

Consider `COc1cc(C2NC(=O)NC(C)=C2C(=O)OCc2ccc(C)cc2)cc(OC)c1O` (stereo not drawn), for which the growth inhibition in experiment [1] was -12.9%; in experiment [2], -10.8%. The viability increase in experiment [3] was 3.29%. Moreover, the viability in experiment [4] is 89.9%; in experiment [5], 82.1%. Besides, in experiment [6], the inhibition was 0.03%. In experiment [7], the RAM network inhibition was 0.58%.

Take `CCn1c(N2CCC(C)CC2)nc2c1c(=O)n(C)c(=O)n2C`: the figures for the growth inhibition in experiment [1] and in experiment [2] were -10.5% and 1.69%, respectively. In experiment [3], the viability increase was -0.88%. Further, the viability is 92.9% in experiment [4] and 85% in experiment [5]. The inhibition in experiment [6] is 1.12%. For the same compound, the RAM network inhibition in experiment [7] was 0.06%.

On to `CCCCCOc1ccc(NC(=O)CCCC(=O)O)cc1`, for which the growth inhibition in experiment [1] was -3.13%; in experiment [2] it was 2.42%. In addition, the viability increase in experiment [3] was -0.75%. In addition, the viability in experiment [4] was 91.1%; in experiment [5], 97.8%. In addition, the inhibition in experiment [6] was -0.545%. Also, the RAM network inhibition in experiment [7] is 1.02%.

For the compound `Cc1cccc(NC(=O)CN2C(=O)COc3ccc(Cl)cc32)c1C`, the figures for the growth inhibition in experiment [1] and in experiment [2] were -3.47% and -2.44%, respectively. Moreover, the viability increase in experiment [3] was -0.9%. Besides, the viability was 87.5% in experiment [4] and 85.8% in experiment [5]. Further, the inhibition in experiment [6] was 2.24%. In addition, in experiment [7], the RAM network inhibition is 4.67%.

Regarding `CCc1nnc(NC(=O)c2ccc(OC)cc2OC)s1`, the growth inhibition in experiment [1] was 16.6%; in experiment [2], 3.21%. Also, the viability increase in experiment [3] is -1.32%. Besides, the viability in experiment [4] was 109%; in experiment [5], 102%. The inhibition in experiment [6] was 1.68%. Further, the RAM network inhibition in experiment [7] is 2.76%.

On to `C=CCn1c(CCCNC(=O)C(C)(C)C)nc2ccccc21`, for which the growth inhibition in experiment [1] is -10.7%; in experiment [2] it was -20.9%. In experiment [3], the viability increase was -1.33%. Further, the viability in experiment [4] was 99.7%; in experiment [5], 96.1%. Also, the inhibition in experiment [6] was 0.295%. Moreover, the RAM network inhibition in experiment [7] is 5.54%.

Regarding `CC(=O)N1CCc2cc(C(=O)CN3CCCCC3)ccc21`, the growth inhibition in experiment [1] was -6.58%; in experiment [2] it was -8.28%. Further, the viability increase in experiment [3] was -2.19%. The viability in experiment [4] is 99%; in experiment [5] it was 94.7%. Moreover, the inhibition in experiment [6] is 0.435%. The RAM network inhibition in experiment [7] is 1.91%.

In the case of `COC(=O)c1ccccc1Nc1cc(C)nc2nc(C)nn12`, the growth inhibition in experiment [1] is -5.25%; in experiment [2], 0.455%. Also, in experiment [3], the viability increase is -3.74%. In addition, the viability in experiment [4] is 105%; in experiment [5] it was 115%. Further, the inhibition in experiment [6] was -0.315%. For the same compound, the RAM network inhibition in experiment [7] was 1.72%.

For the compound `COc1ccc(C2C(C(=O)Nc3cccnc3)=C(C)Nc3nc(-c4ccco4)nn32)cc1` (stereo not drawn), the figures for the growth inhibition in experiment [1] and in experiment [2] were 4.86% and -9.13%, respectively. For the same compound, the viability increase in experiment [3] was -1.69%. Besides, the viability in experiment [4] is 108%; in experiment [5], 104%. Further, the inhibition in experiment [6] was 0.55%. Besides, the RAM network inhibition in experiment [7] is 2.07%.

Take `CCCN1CCN(C(=O)Cn2ncc3ccccc32)CC1`: the growth inhibition in experiment [1] is -12.4%; in experiment [2] it was -16.9%. The viability increase in experiment [3] is -2.31%. Further, the viability was 100% in experiment [4] and 98.2% in experiment [5]. Further, the inhibition in experiment [6] is 1.26%. The RAM network inhibition in experiment [7] was 3.84%.

With `COc1cccc(N(CC(=O)NCc2cccnc2)S(C)(=O)=O)c1`, the growth inhibition in experiment [1] was -11.3%; in experiment [2] it was -4.04%. In experiment [3], the viability increase was -1.47%. The viability in experiment [4] was 95.1%; in experiment [5], 94.6%. Further, the inhibition in experiment [6] was 0.625%. In experiment [7], the RAM network inhibition is 3.01%.

For `CSc1ccccc1NC(=O)c1cnc2scc(C)n2c1=O`, the growth inhibition in experiment [1] was -16.8%; in experiment [2], 3.44%. Besides, the viability increase in experiment [3] is -2.05%. Further, the figures for the viability in experiment [4] and in experiment [5] were 87.1% and 88.1%, respectively. Besides, in experiment [6], the inhibition is 0.665%. For the same compound, in experiment [7], the RAM network inhibition is 3.71%.
